# Reference: ChEMBL document CHEMBL1124394, “Synthesis and biological evaluation of 14-alkoxymorphinans. 2. (-)-N-(cyclopropylmethyl)-4,14-dimethoxymorphinan-6-one, a selective mu opioid receptor antagonist” (J Med Chem, 1989)
# Values joined by “and” are separate entries in the source; they are usually repeats but may differ in a detail not shown here. Identical values can stand only once.
# Key:
# [1] = tested on: Oryctolagus cuniculus; assay: Percent change of volume in the respiratory activity was measured in rabbit at the 1 mg/kg dose given intravenously; type: functional; settings: route intravenous
# In short: (§1)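 Rabbits were dosed iv in saline (1.5 mL/kg); 1 N HCl was sometimes added to dissolve the compound. Percent change (±SE) in respiratory volume and rate was recorded.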
# [2] = molecular target: Mu-type opioid receptor (Cavia porcellus) (UniProt P97266)
# Chain of Mu-type opioid receptor (Cavia porcellus) (P97266 whole entry): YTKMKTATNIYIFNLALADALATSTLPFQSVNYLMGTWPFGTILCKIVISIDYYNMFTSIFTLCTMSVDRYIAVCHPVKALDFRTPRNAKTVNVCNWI
# [3] = molecular target: Kappa-type opioid receptor (Mus musculus) (UniProt P33534); settings: Vas deferens
# Chain of Kappa-type opioid receptor (Mus musculus) (P33534 whole entry): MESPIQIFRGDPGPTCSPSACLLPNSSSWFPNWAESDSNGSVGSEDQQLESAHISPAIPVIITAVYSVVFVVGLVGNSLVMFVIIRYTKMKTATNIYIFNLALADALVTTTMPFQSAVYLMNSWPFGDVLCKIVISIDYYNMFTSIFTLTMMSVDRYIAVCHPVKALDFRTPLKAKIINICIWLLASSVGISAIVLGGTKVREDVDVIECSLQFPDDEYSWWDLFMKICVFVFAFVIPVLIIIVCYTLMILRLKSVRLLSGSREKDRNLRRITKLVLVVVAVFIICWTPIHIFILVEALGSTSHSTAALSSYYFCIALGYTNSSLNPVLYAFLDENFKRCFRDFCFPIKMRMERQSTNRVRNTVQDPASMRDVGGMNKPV
# [4] = molecular target: Mu-type opioid receptor (Rattus norvegicus) (UniProt P33535); settings: Vas deferens
# Chain of Mu-type opioid receptor (Rattus norvegicus) (P33535 whole entry): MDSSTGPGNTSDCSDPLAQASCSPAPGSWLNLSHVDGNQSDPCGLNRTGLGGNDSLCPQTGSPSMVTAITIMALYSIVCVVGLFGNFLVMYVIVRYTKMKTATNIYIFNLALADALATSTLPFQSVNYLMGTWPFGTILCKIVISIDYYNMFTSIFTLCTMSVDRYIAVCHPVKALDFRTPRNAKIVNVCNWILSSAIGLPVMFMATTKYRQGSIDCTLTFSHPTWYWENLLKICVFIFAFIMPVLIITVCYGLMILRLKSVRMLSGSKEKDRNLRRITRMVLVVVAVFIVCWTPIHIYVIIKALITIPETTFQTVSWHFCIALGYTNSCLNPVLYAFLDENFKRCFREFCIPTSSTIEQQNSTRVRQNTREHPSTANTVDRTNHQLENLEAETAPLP
# [5] = molecular target: Kappa-type opioid receptor (Cavia porcellus) (UniProt P41144)
# Chain of Kappa-type opioid receptor (Cavia porcellus) (P41144 whole entry): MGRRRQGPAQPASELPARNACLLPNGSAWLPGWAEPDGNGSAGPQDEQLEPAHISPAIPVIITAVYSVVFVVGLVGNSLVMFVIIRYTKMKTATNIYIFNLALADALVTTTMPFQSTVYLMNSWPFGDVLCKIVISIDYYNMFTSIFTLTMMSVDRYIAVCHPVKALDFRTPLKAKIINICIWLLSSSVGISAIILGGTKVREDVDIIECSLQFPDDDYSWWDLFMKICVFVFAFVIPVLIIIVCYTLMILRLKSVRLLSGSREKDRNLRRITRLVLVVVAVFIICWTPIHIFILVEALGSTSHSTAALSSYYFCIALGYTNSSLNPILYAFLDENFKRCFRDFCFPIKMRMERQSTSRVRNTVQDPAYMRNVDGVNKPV
# [6] = molecular target: Mu-type opioid receptor (Mus musculus) (UniProt P42866); settings: Vas deferens
# Chain of Mu-type opioid receptor (Mus musculus) (P42866 whole entry): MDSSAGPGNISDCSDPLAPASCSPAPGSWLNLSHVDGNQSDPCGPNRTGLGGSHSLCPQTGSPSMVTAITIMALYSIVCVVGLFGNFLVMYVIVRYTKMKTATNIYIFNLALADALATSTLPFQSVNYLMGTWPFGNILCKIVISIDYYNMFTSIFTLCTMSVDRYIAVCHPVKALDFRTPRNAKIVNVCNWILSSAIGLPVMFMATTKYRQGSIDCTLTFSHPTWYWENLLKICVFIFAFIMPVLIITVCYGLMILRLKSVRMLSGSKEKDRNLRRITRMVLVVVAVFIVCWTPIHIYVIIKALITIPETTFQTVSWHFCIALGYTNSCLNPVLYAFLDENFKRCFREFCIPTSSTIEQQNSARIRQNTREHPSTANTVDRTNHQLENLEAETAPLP
# [7] = molecular target: Delta-type opioid receptor (Mus musculus) (UniProt P32300); settings: Vas deferens
# Chain of Delta-type opioid receptor (Mus musculus) (P32300 whole entry): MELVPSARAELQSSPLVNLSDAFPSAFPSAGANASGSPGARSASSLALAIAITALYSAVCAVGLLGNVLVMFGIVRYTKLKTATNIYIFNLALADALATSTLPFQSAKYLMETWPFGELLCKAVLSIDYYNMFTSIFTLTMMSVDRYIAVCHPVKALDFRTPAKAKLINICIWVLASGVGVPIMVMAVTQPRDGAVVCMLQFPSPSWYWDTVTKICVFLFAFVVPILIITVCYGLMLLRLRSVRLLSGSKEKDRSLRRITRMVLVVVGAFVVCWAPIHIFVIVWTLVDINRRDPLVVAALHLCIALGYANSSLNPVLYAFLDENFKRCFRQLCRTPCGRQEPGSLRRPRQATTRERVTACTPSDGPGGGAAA
# [8] = tested on: Oryctolagus cuniculus; assay: Percent change of rate in the respiratory activity was measured in rabbit at the 1 mg/kg dose given intravenously; type: functional; settings: route intravenous; in short: as §1
# [9] = molecular target: Delta-type opioid receptor (Rattus norvegicus) (UniProt P33533); settings: Vas deferens
# Chain of Delta-type opioid receptor (Rattus norvegicus) (P33533 whole entry): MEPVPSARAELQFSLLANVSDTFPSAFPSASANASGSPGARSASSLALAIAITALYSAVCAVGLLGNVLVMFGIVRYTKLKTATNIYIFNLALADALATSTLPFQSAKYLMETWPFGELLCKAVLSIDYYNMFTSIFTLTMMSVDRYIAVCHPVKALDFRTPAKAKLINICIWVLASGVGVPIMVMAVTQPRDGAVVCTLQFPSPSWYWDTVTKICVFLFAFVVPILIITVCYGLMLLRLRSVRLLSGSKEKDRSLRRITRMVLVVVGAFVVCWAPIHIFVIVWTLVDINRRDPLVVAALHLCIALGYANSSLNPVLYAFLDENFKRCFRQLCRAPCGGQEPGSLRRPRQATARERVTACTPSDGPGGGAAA
# [10] = tested on: Oryctolagus cuniculus; assay: Percent change of rate in the respiratory activity was measured in rabbit at 0.1 mg/kg dose given intravenously; type: functional; settings: route intravenous; in short: as §1
# [11] = tested on: Mus musculus; assay: Percent reduction of analgesia induced by morphine at 10 mg/kg after sc administration was measured in mice; type: functional; settings: route subcutaneous
# In short: (§2)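 Mice received the opioid agonist sc (morphine 10 mg/kg or U-50,488 15 mg/kg), then the test compound sc 20 min later in saline (10 mL/kg). Writhing was then induced with acetic acid. Read-out was percent reduction of agonist-induced analgesia.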
# [12] = tested on: Mus musculus; assay: Percent reduction of analgesia induced by U-50,488 at 15 mg/kg after sc administration was measured in mice; type: functional; settings: route subcutaneous; in short: as §2
# [13] = molecular target: Opioid receptor (Rattus norvegicus, UniProt P33533+P34975+P33535); assay: Inhibition of [3H]naloxone binding to opioid receptor in presence of NaCl; type: protein assay
# In short: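 Rat (male F1-albino, 140–180 g) whole brain minus cerebellum, homogenised in ice-cold 50 mmol/L Tris-HCl pH 7.4 with NaCl, centrifuged 18000g 10 min and rehomogenised. Nonspecific binding defined with 1 μmol/L levallorphan. Competitor tested at ≥5 concentrations in duplicate, two independent runs. IC50 taken graphically or from a least-squares sigmoid fit.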
# [14] = tested on: Oryctolagus cuniculus; assay: Percent change of volume in the respiratory activity was measured in rabbit at the 0.1 mg/kg dose given intravenously; type: functional; settings: route intravenous; in short: as §1
# [15] = tested on: Oryctolagus cuniculus; assay: Percent change of rate in the respiratory activity was measured in rabbit at the 0.1 mg/kg dose given intravenously; type: functional; settings: route intravenous; in short: as §1
structure (smiles),measurement,setting,value
COc1cccc2c1[C@]13CCN(CC4CC4)[C@H](C2)[C@]1(OC)CCC(=O)C3 [CYPRODIME],Volume change,[1],21%
same,Ke,[2],31 nM
same,Ke,[3],1550 nM
same,Ke,[4],61.6 nM
same,Ke,[5],1160 nM
same,Ke,[6],55.4 nM
same,Ke,[7],6.11 µM
same,Rate change,[8],-6.9%
same,Ke,[9],4.56 µM
O=C1CC[C@@]2(O)[C@H]3Cc4ccc(O)c5c4[C@@]2(CCN3CC2CC2)[C@H]1O5 [NALTREXONE],Rate change,[10],7.5%
same,Reduction,[11],94%
same,Reduction,[12],19%
C=CCN1CC[C@]23CCCC[C@H]2[C@H]1Cc1ccc(O)cc13 [LEVALLORPHAN],IC50,[13],1100 pM and 540 pM
C=CCN1CC[C@]23c4c5ccc(O)c4O[C@H]2C(=O)CC[C@@]3(O)[C@H]1C5 [NALOXONE],Reduction,[11],87%
same,Volume change,[14],23%
same,Reduction,[12],83%
same,Rate change,[15],7.3%
